Data reported in article PMC4073659 (Journal of Natural Products, 2014).

How the values were obtained:
[1] = tested on: delta toxin production (strain AH2759); experiment: Quorum sensing inhibition observed by delta toxin immunoblot; type: cell-based, Staphylococcus aureus (MRSA); settings: strain AH2759 in TSB; compounds 0.3–400 μM, AIP-2 2–500 nM; spent media
Procedure, shortened: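 Spent media from the agr P3lux reporter cultures: TSB with 10 μg/mL chloramphenicol, 1:500 inoculum, 1% DMSO final, 37 °C with shaking at 250 rpm. Wells were pooled and 0.22 μm filtered, then run on 15% SDS-PAGE and transferred to PVDF (90 min, 160 mA). Blots were blocked overnight at 4 °C in milk/BSA TBST, then probed 1 h at rt with rabbit anti-delta toxin (1:2000) and HRP anti-rabbit (1:10 000).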

[2] = tested on: agr quorum-sensing system (agr P3lux reporter strain AH2759); experiment: agr P3lux reporter strain assay for quorum sensing inhibition; type: cell-based, Staphylococcus aureus (CA-MRSA strain LAC, USA300); settings: Staphylococcus aureus, read-out: agr P3lux IC50, reporter strain AH2759; cell-density-normalized luminescence; ± standard error from four-parameter logistic fit

| Compound | suppression of delta toxin production (immunoblot) [1] | IC50 [2] [µM] |
| --- | --- | --- |
| CC(=O)C(O)c1cc(O)c2c(c1)C(=O)c1cc(O)cc(O)c1C2=O (centres unmarked) [compound 4] | dose-dependent suppression |  |
| O=C1c2cc(O)cc(O)c2C(=O)c2c(O)cc(CO)cc21 [compound 3, ω-hydroxyemodin] | dose-dependent suppression | < 10 |
| C[C@H](O)Cc1cc(O)c2c(c1)C(=O)c1cc(O)cc(O)c1C2=O [compound 6, (+)-2′S-isorhodoptilometrin] |  | < 10 |
| O=C(O)c1cc(O)c2c(c1)C(=O)c1cc(O)c(O)c(O)c1C2=O [compound 1] | dose-dependent suppression |  |
